Data reported in ChEMBL document CHEMBL1671655, “Anidulafungin is fungicidal and exerts a variety of postantifungal effects against Candida albicans, C. glabrata, C. parapsilosis, and C. krusei isolates” (2009).
Values after ≈ are worked out from the molar mass of the structure shown. Active and inactive are the calls of the source. The rule behind the calls is not given here. Starred links: 1 amine or outer side, 2 acyl side, 3 side chain; linkers in the order of their positions; H or OH if unused. Positions of bridges follow the written chain, without caps; N, C: chain ends. Non-standard residues stand in square brackets, D forms with d. Residues, ends and D or L forms follow the SMILES beside them. *: point of attachment. pTerphenylCO(4''-OnC5H11) = CCCCCOc1ccc(-c2ccc(-c3ccc(C(=O)*)cc3)cc2)cc1; Orn(4R-OH,5R-OH) = O=C([C@H](C[C@@H](O)[C@@H](O)N[*:3])N[*:1])[*:2]; hTyr(3S-OH,4S-OH) = N[C@H](C(=O)O)[C@H](O)[C@@H](O)c1ccc(O)cc1; Pro(3S-OH,4S-Me) = C[C@H]1CN[C@H](C(=O)O)[C@H]1O; Hyp = O=C(O)[C@@H]1C[C@@H](O)CN1

Experiments:
Candida parapsilosis [1] = test: Fungicidal activity against Candida parapsilosis isolate S assessed as log reduction in bacterial count at 4 times MIC after 48 hrs by time-kill analysis; format: functional; settings: Lodderomyces parapsilosis
Procedure, shortened: (§1)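 Isolates subcultured twice on SDA, then suspended to 0.5 McFarland and diluted into RPMI 1640 (MOPS, pH 7.0) with or without anidulafungin, giving about 1 x 10^5 to 5 x 10^5 CFU/ml. Tubes were shaken at 35°C. Samples were taken at 0, 2, 4, 8, 12, 24 and 48 h, serially diluted 10-fold, plated on SDA, and CFU counted after 48 h at 35°C. Each isolate was run twice; mean values.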

Candida parapsilosis [2] = test: Fungicidal activity against Candida parapsilosis isolate A assessed as log reduction in bacterial count at 16 times MIC after drug exposure for 1 hr followed by washout measured after 48 hrs in the absence of drug by PAFE study; format: functional; settings: Lodderomyces parapsilosis
Procedure, shortened: (§2)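 Inoculum about 1 x 10^5 to 5 x 10^5 CFU/ml in RPMI 1640 (MOPS, pH 7.0) with drug, shaken at 35°C for 1 h. Cells were then washed and centrifuged at 1,400 x g for 10 min (3 cycles) and resuspended in warm drug-free RPMI. Samples plated on SDA at 0, 2, 4, 8, 12, 24 and 48 h; CFU counted after 48 h at 35°C. Run twice per isolate; means.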

Candida tropicalis = test: Antifungal activity against Candida tropicalis by NCCLS M27A broth microdilution method; format: functional
Nakaseomyces glabratus [3] = test: Increase in susceptibility to SDS in Candida glabrata isolate 1 assessed as cell wall damage at 4 times MIC after 1 hr relative to control; format: functional, organism-based
Procedure, shortened: (§3)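 Cells recovered 8 h after a 1-h drug exposure were grown in YPD with 1% glucose to exponential phase and adjusted to OD599 0.1. Undiluted culture and 10-fold serial dilutions were spotted onto YPD plates containing SDS (0.01 to 0.04%), then incubated 72 h at 30°C. Growth compared with unexposed control cells; triplicate.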

Candida albicans [4] = test: Antifungal activity against Candida albicans isolate 1 assessed as cell wall damage at 4 times MIC by Transmission electron microscopy; format: functional, organism-based
Procedure, shortened: (§4)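 Cells recovered 8 h after a 1-h drug exposure were grown on SDA for 24 h at 35°C. Colonies fixed at 4°C in 0.1 M cacodylate (pH 7.2) with 2% glutaraldehyde and 2% paraformaldehyde, ethanol-dehydrated and embedded in Lowicryl K4M. Thin sections examined by transmission EM.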

Nakaseomyces glabratus [5] = test: Antifungal activity against Candida glabrata isolate 1 assessed as cell wall damage at 4 times MIC by Transmission electron microscopy; format: functional, organism-based; procedure, shortened: as §4
Nakaseomyces glabratus [6] = test: Antifungal activity against Candida glabrata assessed as time period for bacterial regrowth inhibition after 1 hr drug exposure; format: functional
Nakaseomyces glabratus [7] = test: Increase in susceptibility to calcofluor white in Candida glabrata isolate 3 assessed as cell wall damage at 16 times MIC after 1 hr relative to control; format: functional, organism-based
Procedure, shortened: (§5)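 Cells recovered 8 h after a 1-h drug exposure were grown to exponential phase in YPD with 1% glucose and adjusted to OD599 0.1. Undiluted and 10-fold serially diluted cultures were spotted onto YPD plates containing calcofluor white, then incubated at 30°C for 72 h. Growth compared with no-drug control cells; triplicate.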

Candida albicans [8] = test: Increase in susceptibility to calcofluor white in Candida albicans ATCC 90028 assessed as cell wall damage at MIC after 1 hr relative to control; format: functional, organism-based; procedure, shortened: as §5
Candida albicans [9] = test: Antifungal activity against Candida albicans ATCC 90028 assessed as time period for bacterial growth inhibition at 16 times MIC after 1 hr drug exposure; format: functional
Procedure, shortened: (§6)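 Inoculum of about 1 x 10^5 to 5 x 10^5 CFU/ml in MOPS-buffered RPMI (pH 7.0), shaken at 35°C and exposed to drug for 1 h. Cells then washed and centrifuged three times and resuspended in drug-free warm RPMI. Samples plated on SDA at 0, 2, 4, 8, 12, 24 and 48 h, with CFU counted after 48 h at 35°C. Run twice per isolate; values are means.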

Nakaseomyces glabratus [10] = test: Antifungal activity against Candida glabrata isolate 1 assessed as time period for bacterial growth inhibition at 16 times MIC after 1 hr drug exposure; format: functional; procedure, shortened: as §6
Nakaseomyces glabratus [11] = test: Increase in susceptibility to SDS in Candida glabrata isolate 3 assessed as cell wall damage at 4 times MIC after 1 hr relative to control; format: functional, organism-based; procedure, shortened: as §3
Nakaseomyces glabratus [12] = test: Fungicidal activity against Candida glabrata isolate 2 assessed as log reduction in bacterial count at 16 times MIC after 48 hrs by time-kill analysis; format: functional; settings: isolate 2, 48 h
Procedure, shortened: (§7)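 Isolates subcultured twice on SDA, suspended to 0.5 McFarland, giving ~1 x 10^5 to 5 x 10^5 CFU/ml in MOPS-buffered RPMI 1640 (pH 7.0) with or without drug at multiples of MIC (MIC by CLSI M27-A3). Tubes shaken at 35°C with continuous drug. Sampled at 0–48 h, diluted 10-fold and plated on SDA; CFU counted after 48 h at 35°C. Run twice per isolate; means.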

Nakaseomyces glabratus [13] = test: Fungicidal activity against Candida glabrata isolate 3 assessed as log reduction in bacterial count at MIC after 48 hrs by time-kill analysis; format: functional; settings: isolate 3, 48 h; procedure, shortened: as §7
Candida albicans [14] = test: Inhibition of Candida albicans isolate 1 adherence to human buccal epithelial cells at 4 times MIC after 1 hr by adherence assay relative to control; format: functional, Epithelial cell
Procedure, shortened: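 Candida collected 8 h after a 1-h 4x MIC pulse and washout were grown on SDA for 24 h at 35°C. Buccal epithelial cells were pooled from three donors and washed in PBS. Cells (1 x 10^5/ml) were mixed 1:1 by volume with Candida (1 x 10^6/ml) and shaken 1 h at 37°C. Mixtures were filtered, washed, and Gram-stained, and Candida were counted per 100 epithelial cells. Run in duplicate on ≥2 occasions; Student's t test against unexposed controls.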

Candida parapsilosis [15] = test: Fungicidal activity against Candida parapsilosis isolate 1 assessed as log reduction in bacterial count at MIC after drug exposure for 1 hr followed by washout measured after 48 hrs in the absence of drug by PAFE study; format: functional; settings: Lodderomyces parapsilosis; procedure, shortened: as §2
Pichia kudriavzevii [16] = test: Antifungal activity against Candida krusei assessed as time period for bacterial regrowth inhibition after 1 hr drug exposure; format: functional
Candida parapsilosis [17] = test: Increase in susceptibility to SDS in Candida parapsilosis isolate A assessed as cell wall damage at 16 times MIC after 1 hr relative to control; format: functional, organism-based; procedure, shortened: as §3
Pichia kudriavzevii [18] = test: Fungicidal activity against Candida krusei isolate ATCC 6258 assessed as log reduction in bacterial count at MIC after 48 hrs by time-kill analysis; format: functional; settings: isolate ATCC 6258, 48 h; procedure, shortened: as §7
Candida parapsilosis [19] = test: Fungicidal activity against Candida parapsilosis isolate A assessed as log reduction in bacterial count at MIC after 48 hrs by time-kill analysis; format: functional; settings: Lodderomyces parapsilosis; procedure, shortened: as §1
Candida parapsilosis [20] = test: Fungicidal activity against Candida parapsilosis isolate 1 assessed as log reduction in bacterial count at 16 times MIC after 48 hrs by time-kill analysis; format: functional; settings: Lodderomyces parapsilosis, isolate 1, 48 h; procedure, shortened: as §7
Pichia kudriavzevii [21] = test: Fungicidal activity against Candida krusei isolate ATCC 6258 assessed as log reduction in bacterial count at 16 times MIC after 48 hrs by time-kill analysis; format: functional; settings: isolate ATCC 6258, 48 h; procedure, shortened: as §7
Candida albicans [22] = test: Increase in susceptibility to calcofluor white in Candida albicans isolate 1 assessed as cell wall damage at 4 times MIC after 1 hr relative to control; format: functional, organism-based; procedure, shortened: as §5
Candida parapsilosis [23] = test: Fungicidal activity against Candida parapsilosis isolate 1 assessed as log reduction in bacterial count at MIC after 48 hrs by time-kill analysis; format: functional; settings: Lodderomyces parapsilosis, isolate 1, 48 h; procedure, shortened: as §1
Pichia kudriavzevii [24] = test: Antifungal activity against Candida krusei isolate 1 assessed as cell wall damage at 4 times MIC by Transmission electron microscopy; format: functional, organism-based; procedure, shortened: as §4

CCCCCOc1ccc(-c2ccc(-c3ccc(C(=O)N[C@H]4C[C@@H](O)[C@@H](O)NC(=O)[C@@H]5[C@@H](O)[C@@H](C)CN5C(=O)[C@H]([C@@H](C)O)NC(=O)[C@H]([C@H](O)[C@@H](O)c5ccc(O)cc5)NC(=O)[C@@H]5C[C@@H](O)CN5C(=O)[C@H]([C@@H](C)O)NC4=O)cc3)cc2)cc1 [ANIDULAFUNGIN] ({pTerphenylCO(4''-OnC5H11)}-[Orn(4R-OH,5R-OH)]T[Hyp][hTyr(3S-OH,4S-OH)]T[Pro(3S-OH,4S-Me)]; lactam 1-C)
log reduction (Candida parapsilosis [1]): 2.77 log CFU/ml | log reduction (Candida parapsilosis [2]): 3.47 | MIC90 (Candida tropicalis): 0.06 µg/mL (≈ 0.0526 µM) | Activity (Nakaseomyces glabratus [3]): Active | Activity (Candida albicans [4]): Active | Activity (Nakaseomyces glabratus [5]): Active | Time (Nakaseomyces glabratus [6]): >=12 hr | Activity (Nakaseomyces glabratus [7]): Active | Activity (Candida albicans [8]): Active | Time (Candida albicans [9]): 8 h | Time (Nakaseomyces glabratus [10]): 8 h | Activity (Nakaseomyces glabratus [11]): Active | log reduction (Nakaseomyces glabratus [12]): 3.14 log CFU/ml | log reduction (Nakaseomyces glabratus [13]): 1 log CFU/ml | inhibition (INH) (Candida albicans [14]): 58% | log reduction (Candida parapsilosis [15]): 0.81 | Time (Pichia kudriavzevii [16]): >=12 hr | Activity (Candida parapsilosis [17]): Active | log reduction (Pichia kudriavzevii [18]): 2.21 log CFU/ml | log reduction (Candida parapsilosis [19]): 1.76 log CFU/ml | log reduction (Candida parapsilosis [20]): 3.47 log CFU/ml | log reduction (Pichia kudriavzevii [21]): 3.2 log CFU/ml | Activity (Candida albicans [22]): Active | log reduction (Candida parapsilosis [23]): 1.65 log CFU/ml | Activity (Pichia kudriavzevii [24]): Active
